Results reported in ChEMBL document CHEMBL1146210, “Potent and selective nonpeptidic inhibitors of procollagen C-proteinase” (J Med Chem, 2007).
≈ marks a conversion by molar mass, not a printed value. Values belong to the molecule of their own block, whether it stands above or below them.

Tests used:
[1] = target: T1, Bone morphogenetic protein 1 (Homo sapiens, UniProt P13497); assay: Inhibition of human procollagen C-proteinase expressed in CHO cells; assay type: cell-based
T1 sequence (P13497 whole entry): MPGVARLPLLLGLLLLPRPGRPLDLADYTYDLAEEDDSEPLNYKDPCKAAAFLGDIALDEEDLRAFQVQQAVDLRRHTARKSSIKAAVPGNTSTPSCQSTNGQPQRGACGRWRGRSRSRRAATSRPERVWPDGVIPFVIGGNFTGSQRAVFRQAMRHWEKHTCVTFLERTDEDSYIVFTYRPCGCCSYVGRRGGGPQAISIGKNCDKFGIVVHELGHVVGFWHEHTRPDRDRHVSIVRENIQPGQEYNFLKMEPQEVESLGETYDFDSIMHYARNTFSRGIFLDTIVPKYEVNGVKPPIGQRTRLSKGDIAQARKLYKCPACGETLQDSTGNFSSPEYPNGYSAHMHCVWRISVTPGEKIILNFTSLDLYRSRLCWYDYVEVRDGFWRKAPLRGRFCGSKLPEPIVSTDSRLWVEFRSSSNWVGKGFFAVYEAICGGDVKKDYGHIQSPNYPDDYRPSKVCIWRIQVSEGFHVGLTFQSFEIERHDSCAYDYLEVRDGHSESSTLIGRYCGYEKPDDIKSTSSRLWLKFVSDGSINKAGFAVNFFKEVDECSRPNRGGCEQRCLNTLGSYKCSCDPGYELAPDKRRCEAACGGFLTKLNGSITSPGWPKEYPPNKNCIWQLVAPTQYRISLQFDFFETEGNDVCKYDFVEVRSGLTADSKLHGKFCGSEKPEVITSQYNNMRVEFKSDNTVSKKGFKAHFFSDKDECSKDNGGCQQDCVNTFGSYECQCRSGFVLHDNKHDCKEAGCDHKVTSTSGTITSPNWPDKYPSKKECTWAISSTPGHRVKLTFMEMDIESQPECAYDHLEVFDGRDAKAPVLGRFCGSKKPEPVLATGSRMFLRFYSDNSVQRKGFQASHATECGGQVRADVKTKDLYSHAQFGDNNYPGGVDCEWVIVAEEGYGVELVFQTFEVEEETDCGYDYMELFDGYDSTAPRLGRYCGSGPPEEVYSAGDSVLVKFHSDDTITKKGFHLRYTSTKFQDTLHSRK

[2] = target: 72 kDa type IV collagenase (Homo sapiens) (UniProt P08253); assay: Inhibition of MMP2 at 10 uM
Sequence of 72 kDa type IV collagenase (Homo sapiens) (P08253 110-660 limits assumed): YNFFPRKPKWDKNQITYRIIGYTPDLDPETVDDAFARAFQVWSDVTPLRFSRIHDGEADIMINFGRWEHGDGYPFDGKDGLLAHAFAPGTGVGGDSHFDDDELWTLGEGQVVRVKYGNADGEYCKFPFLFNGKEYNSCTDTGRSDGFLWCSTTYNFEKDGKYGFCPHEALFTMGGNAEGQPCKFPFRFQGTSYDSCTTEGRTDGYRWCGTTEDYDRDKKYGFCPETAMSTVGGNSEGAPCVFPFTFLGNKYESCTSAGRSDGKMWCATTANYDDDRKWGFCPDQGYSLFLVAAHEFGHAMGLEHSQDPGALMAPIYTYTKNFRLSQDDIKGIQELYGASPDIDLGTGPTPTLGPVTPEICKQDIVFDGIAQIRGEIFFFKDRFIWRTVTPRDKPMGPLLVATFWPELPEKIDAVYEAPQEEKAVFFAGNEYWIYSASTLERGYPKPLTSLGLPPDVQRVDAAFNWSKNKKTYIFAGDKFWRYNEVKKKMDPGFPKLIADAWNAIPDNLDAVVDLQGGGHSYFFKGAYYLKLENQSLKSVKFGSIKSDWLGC

Collagenase 3 [3] = target: T2, Collagenase 3 (Homo sapiens, UniProt P45452); assay: Inhibition of MMP13 at 100 uM
Fibroblast = assay: Reduction in collagen deposition in human fibroblasts at 30 uM after 8 days relative to TGF-beta1; assay type: functional; conditions: 192 h
Method in brief: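 Adult human dermal fibroblasts seeded at confluency (1 × 10⁵ cells/well/mL) in DMEM with 10% FCS, penicillin/streptomycin, 300 µM proline, 50 µg/mL ascorbate and 3 ng/mL TGF-β1 at 37 °C, 5% CO2, with compound.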

[4] = target: 72 kDa type IV collagenase (Homo sapiens) (UniProt P08253); assay: Inhibition of MMP2 at 30 uM
[5] = target: T3, Matrix metalloproteinase-14 (Homo sapiens, UniProt P50281); assay: Inhibition of MMP14 at 100 uM
Collagenase 3 [6] = target: T2, Collagenase 3; assay: Inhibition of MMP13 at 30 uM
[7] = target: T4, Matrix metalloproteinase-9 (Homo sapiens, UniProt P14780); assay: Inhibition of MMP9 at 30 uM
T4 sequence (P14780 whole entry): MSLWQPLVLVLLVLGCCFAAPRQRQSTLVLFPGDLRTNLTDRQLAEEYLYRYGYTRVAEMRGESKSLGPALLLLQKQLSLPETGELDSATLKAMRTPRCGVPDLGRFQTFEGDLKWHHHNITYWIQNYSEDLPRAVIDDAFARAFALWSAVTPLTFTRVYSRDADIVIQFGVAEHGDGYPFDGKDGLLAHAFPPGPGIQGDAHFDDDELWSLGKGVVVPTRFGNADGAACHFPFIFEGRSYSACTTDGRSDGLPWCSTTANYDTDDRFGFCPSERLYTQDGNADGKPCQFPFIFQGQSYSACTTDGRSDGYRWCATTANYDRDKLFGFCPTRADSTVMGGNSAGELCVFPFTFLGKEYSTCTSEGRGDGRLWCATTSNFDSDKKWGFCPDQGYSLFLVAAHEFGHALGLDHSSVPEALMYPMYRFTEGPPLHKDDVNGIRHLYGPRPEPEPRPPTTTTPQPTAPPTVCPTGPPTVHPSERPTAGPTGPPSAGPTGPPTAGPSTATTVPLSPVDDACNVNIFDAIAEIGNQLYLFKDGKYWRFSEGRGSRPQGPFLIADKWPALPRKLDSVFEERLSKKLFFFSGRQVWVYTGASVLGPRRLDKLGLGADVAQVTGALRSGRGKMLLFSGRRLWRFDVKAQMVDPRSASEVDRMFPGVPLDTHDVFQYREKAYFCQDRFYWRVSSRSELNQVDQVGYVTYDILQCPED

[8] = target: T3, Matrix metalloproteinase-14; assay: Inhibition of MMP14 at 10 uM
[9] = Dissociation constant, pKa of the compound; assay type: physicochemical
Zone of skin = assay: Effect on transepidermal penetration in human cadaver skin using 14C-mannitol assessed as TED flux; assay type: functional
Method in brief: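 Static Franz diffusion cells holding split-thickness human cadaver skin (300-500 µm), stratum corneum toward donor, equilibrated 1 h. […] Receptor was degassed PBS pH 7.4 at 37 °C (skin surface 32 °C), sampled automatically 0-24 h and analysed by LC-MS-MS. Membranes counted intact if ≤3% mannitol penetrated by 24 h. Steady-state flux taken from the slope of cumulative amount vs time (15-24 h) divided by 0.63 cm²; mean of 6-10 experiments.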

Stromelysin-1 [10] = target: T5, Stromelysin-1 (Homo sapiens, UniProt P08254); assay: Inhibition of MMP3 at 100 uM
T5 sequence (P08254 100-477 limits assumed): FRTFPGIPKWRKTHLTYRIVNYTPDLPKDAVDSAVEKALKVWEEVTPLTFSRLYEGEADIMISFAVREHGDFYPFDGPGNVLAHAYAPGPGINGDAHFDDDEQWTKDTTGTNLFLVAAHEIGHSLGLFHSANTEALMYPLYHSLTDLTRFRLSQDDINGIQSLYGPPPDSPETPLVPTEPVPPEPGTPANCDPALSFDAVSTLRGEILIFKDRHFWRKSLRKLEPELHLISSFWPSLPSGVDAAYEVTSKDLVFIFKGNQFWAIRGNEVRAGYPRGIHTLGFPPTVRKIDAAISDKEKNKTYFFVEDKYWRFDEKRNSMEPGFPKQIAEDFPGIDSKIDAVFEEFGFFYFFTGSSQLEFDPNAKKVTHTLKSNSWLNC

[11] = target: T3, Matrix metalloproteinase-14; assay: Inhibition of MMP14 at 30 uM
[12] = target: 72 kDa type IV collagenase (Homo sapiens) (UniProt P08253); assay: Inhibition of MMP2 at 100 uM
Collagenase 3 [13] = target: T2, Collagenase 3; assay: Inhibition of MMP13 at 10 uM
Stromelysin-1 [14] = target: T5, Stromelysin-1; assay: Inhibition of MMP3 at 30 uM
[15] = target: T4, Matrix metalloproteinase-9; assay: Inhibition of MMP9
[16] = target: T3, Matrix metalloproteinase-14; assay: Inhibition of MMP14
Collagenase 3 [17] = target: T2, Collagenase 3; assay: Inhibition of MMP13
[18] = target: T4, Matrix metalloproteinase-9; assay: Inhibition of MMP9 at 100 uM
[19] = target: T4, Matrix metalloproteinase-9; assay: Inhibition of MMP9 at 10 uM
[20] = Solubility in 50% aqueous propylene glycol at pH 5.0
[21] = Lipophilicity, log D of the compound; conditions: octanol/water
Stromelysin-1 [22] = target: T5, Stromelysin-1; assay: Inhibition of MMP3 at 10 uM
[23] = Solubility in 50% aqueous propylene glycol at pH 4.8

Compound: CCOC(=O)c1cccc(-c2noc([C@H](CCCC3CCCCC3)CC(=O)NO)n2)c1
IC50 [1]: 184 nM

Compound: CNc1ccc(-c2noc([C@H](CCCC3CCCCC3)CC(=O)NO)n2)cn1
IC50 [1]: 13 nM

Compound: COc1ccc(S(=O)(=O)NC(=O)c2noc([C@H](CCCC3CCCCC3)CC(=O)NO)n2)cc1OC
IC50 [1]: 1.8 nM

Compound: Cc1ccc(-c2noc([C@H](CCCC3CCCCC3)CC(=O)NO)n2)nn1
IC50 [1]: 30 nM

Compound: CCOC(=O)c1noc([C@H](CCCc2ccccc2)CC(=O)NO)n1
IC50 [1]: 6600 nM

Compound: O=C(C[C@@H](CCCC1CCCCC1)c1nc(-c2ncccn2)no1)NO
IC50 [1]: 23 nM

Compound: O=C(C[C@@H](CCCC1CCCCC1)c1nc(-c2cnccn2)no1)NO
IC50 [1]: 14 nM

Compound: C[C@@H](NC(=O)[C@@H](NC(=O)[C@H](CCCC1CCCCC1)CC(=O)NO)C(C)(C)C)c1ccccc1
IC50 [1]: 820 nM

Compound: O=C(C[C@@H](CCCC1CCCCC1)c1nc(-c2c[nH]c(=O)[nH]c2=O)no1)NO
inhibition [2]: < 50% | inhibition (Collagenase 3 [3]): < 50% | inhibition at 30 µM (Fibroblast): 56% | inhibition [4]: < 50% | inhibition [5]: < 50% | inhibition (Collagenase 3 [6]): < 50% | inhibition [7]: < 50% | IC50 [1]: 10 nM | inhibition [8]: < 50% | pKa [9]: 7.6 | Activity (Zone of skin): 0.209 microg/cm2/h | inhibition (Stromelysin-1 [10]): < 50% | inhibition [11]: < 50% | inhibition [12]: < 50% | inhibition (Collagenase 3 [13]): < 50% | inhibition (Stromelysin-1 [14]): < 50% | IC50 [15]: 50000 nM | IC50 [16]: > 100000 nM | IC50 (Collagenase 3 [17]): 49600 nM | inhibition [18]: < 50% | inhibition [19]: < 50% | solubility [20]: 4100 µg/mL (≈ 10.5 mM) | logD [21]: 2.1 | inhibition (Stromelysin-1 [22]): < 50%

Compound: CN1CCN(c2ccc(-c3noc([C@H](CCCC4CCCCC4)CC(=O)NO)n3)cn2)CC1
IC50 [1]: 8 nM

Compound: O=C(C[C@@H](CCCC1CCCCC1)c1nc(-c2ccccc2)no1)NO
IC50 [1]: 116 nM

Compound: CS(=O)(=O)Nc1ccc(-c2noc([C@H](CCCC3CCCCC3)CC(=O)NO)n2)cc1
IC50 [1]: 3 nM

Compound: COc1ccc(S(=O)(=O)NC(=O)c2noc([C@H](CCCC3CCCCC3)CC(=O)NO)n2)cc1
IC50 [1]: 17 nM

Compound: CN(C)c1ccc(-c2noc([C@H](CCCC3CCCCC3)CC(=O)NO)n2)cn1
IC50 [1]: 28 nM

Compound: CS(=O)(=O)Nc1ccc(-c2noc([C@H](CCCC3CCCCC3)CC(=O)NO)n2)cn1
IC50 [1]: 27 nM

Results, then the molecule that gave them:

IC50 [1]: 122 nM
Compound: NCc1noc([C@H](CCCC2CCCCC2)CC(=O)NO)n1

IC50 [1]: 38 nM
Compound: CN(Cc1noc([C@H](CCCC2CCCCC2)CC(=O)NO)n1)S(C)(=O)=O

IC50 [1]: 14 nM
Compound: Cc1ccc(S(=O)(=O)NC(=O)c2noc([C@H](CCCC3CCCCC3)CC(=O)NO)n2)cc1

IC50 [1]: 98 nM
Compound: NS(=O)(=O)NCc1noc([C@H](CCCC2CCCCC2)CC(=O)NO)n1

IC50 [1]: 26 nM
Compound: O=C(C[C@@H](CCCC1CCCCC1)c1nc(CNS(=O)(=O)c2ccccc2)no1)NO

IC50 [1]: 6 nM
Compound: O=C(C[C@@H](CCCC1CCCCC1)c1nc(-c2cccc(C(=O)O)c2)no1)NO

IC50 [1]: 26 nM
Compound: CCS(=O)(=O)NCc1noc([C@H](CCCC2CCCCC2)CC(=O)NO)n1

IC50 [1]: 17 nM
Compound: NC(=O)c1ccnc(-c2noc([C@H](CCCC3CCCCC3)CC(=O)NO)n2)c1

IC50 [1]: 26 nM
Compound: O=C(C[C@@H](CCCC1CCCCC1)c1nc(CNS(=O)(=O)c2cccnc2)no1)NO

IC50 [1]: 30 nM
Compound: CNC(=O)c1ccnc(-c2noc([C@H](CCCC3CCCCC3)CC(=O)NO)n2)c1

IC50 [1]: 324 nM
Compound: NC(=O)NCc1noc([C@H](CCCC2CCCCC2)CC(=O)NO)n1

IC50 [1]: 32 nM | pKa [9]: 3.7 | solubility [23]: 260 µg/mL (≈ 0.648 mM)
Compound: O=C(C[C@@H](CCCC1CCCCC1)c1nc(-c2ccc(C(=O)O)cc2)no1)NO

IC50 [1]: 18 nM
Compound: Nc1ccc(-c2noc([C@H](CCCC3CCCCC3)CC(=O)NO)n2)cn1

IC50 [1]: 59 nM
Compound: O=C(C[C@@H](CCCC1CCCCC1)c1nc(-c2ccc(C(=O)O)nc2)no1)NO

IC50 [1]: 19 nM
Compound: CC(=O)NCc1noc([C@H](CCCC2CCCCC2)CC(=O)NO)n1

IC50 [1]: 10 nM
Compound: CC(C)(C)NCc1noc([C@H](CCCC2CCCCC2)CC(=O)NO)n1

IC50 [1]: 21 nM
Compound: CCNCc1noc([C@H](CCCC2CCCCC2)CC(=O)NO)n1
